Rce1 inhib – inhibitors of yeast Ras-converting enzyme; Q03530; yeast membranes, quenched prenylated peptide cleavage fluorescence; calls only; 290,000 tested, 0.27% active;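 active means fall in fluorescence gain of 50% or more versus controls, with final raw signal at or below 3038400; inconclusive means same 50% fall but final raw signal above 3038400; inactive means fall in fluorescence gain under 50%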;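 further: plate controls were neutral control wells for no effect and wells lacking membranes for full effect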
Target sequence (Q03530 whole entry, looked up): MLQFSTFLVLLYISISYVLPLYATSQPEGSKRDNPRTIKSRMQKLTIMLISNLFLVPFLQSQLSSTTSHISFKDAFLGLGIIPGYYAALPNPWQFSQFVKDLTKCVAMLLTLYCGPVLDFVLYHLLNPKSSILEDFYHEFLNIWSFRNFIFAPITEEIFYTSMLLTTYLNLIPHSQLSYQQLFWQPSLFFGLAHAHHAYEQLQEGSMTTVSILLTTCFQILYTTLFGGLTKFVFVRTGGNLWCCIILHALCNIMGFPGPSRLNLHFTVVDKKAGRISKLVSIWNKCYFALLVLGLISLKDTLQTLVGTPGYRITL
AI-2 QS mod – modulators of Vibrio harveyi AI-2 quorum sensing system; Vibrio harveyi JMH597 AI-2 luminescence/OD600 ratio, 9 h; stronger effect = lower value; strain lacks LuxN and CqsS sensors; 0 = neutral-control median; activity change, % at 7.5 µM; 300,000 tested, 0.4% active; in the data active means activity change below about -75%, passing the limit was not always enough; inconclusive means no clear call, values can overlap the other calls;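 further: luminescence divided by OD600 gain over 9 h not by final OD600 alone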
CAL PDZ FP-1 – blocks peptide binding to the human CAL PDZ domain; purified CAL PDZ, TMR-peptide fluorescence polarization, 1 h; AID 602252; 300,000 tested, 0.92% active; inhibition, % at 24.9 µM;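 active means mean inhibition of at least 30% with at least half of replicates also reaching 30%; inconclusive means no clear call, values can overlap the other calls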;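 further: 0% = DMSO neutral control and 100% = excess unlabeled competitor peptide PRC23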
CAL PDZ FP-2 – inhibitors of human CAL PDZ peptide binding; 330,000 tested, 0.02% active; Q9HD26; inhibition, % at 20 µM; purified CAL PDZ, TMR-peptide fluorescence polarization, 1 h;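 active means highest replicate inhibition of at least 40%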;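 further: plate controls were DMSO neutral control wells for no effect and unlabeled competitor peptide control wells for full effect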
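material = purified tagged CAL PDZ domain construct (CerCALP) | buffer or medium = sodium phosphate/NaCl buffer pH 7.4 with TCEP, IgG, Thesit | reagent = TMR-labelled reporter peptide T*-PRC34 bound in PDZ groove | incubation = 1 h room-temperature incubation prior to read | measured by = fluorescence polarization (mP) | evaluation = percent inhibition from loss of millipolarization | control set = unlabelled peptide and DMSO controls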
ARNT-TACC3 inh – ARNT/TACC3 interaction disruption | inhibition, % at 9.99 µM | AlphaScreen His-ARNT PAS-B/GST-TACC3 binding, luminescence; TACC3 fragment carries E629A point mutation | 390,000 tested, 0.66% active | Q9Y6A5;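 active means mean inhibition of replicates at least 50% and at least half of replicates each reaching 50%; inconclusive means half or more replicates reach 50% but mean below 50%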;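 further: 0% = complete ARNT plus TACC3 wells and 100% = ARNT alone without TACC3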
Starred values were filed as active, the others as inactive. A selection: hits, their analogues and other compounds. The true share with any hit is near 1.7%.

Screening COc1ccc(-n2c(O)c(C=NCCCn3ccnc3)c(=O)[nH]c2=O)cc1 returned Rce1 inhib inactive, AI-2 QS mod 1.4, CAL PDZ FP-1 -2.9, CAL PDZ FP-2 -1.0 and ARNT-TACC3 inh 4.2.
For Cn1c(=O)c2c(nc(N/N=C/c3c(O)n(-c4ccccc4)c(=S)[nH]c3=O)n2C)n(C)c1=O the results were Rce1 inhib inactive, AI-2 QS mod 22.7, CAL PDZ FP-1 -0.4, CAL PDZ FP-2 -1.2 and ARNT-TACC3 inh 58.5*.
CCc1ccc(-n2c(O)c(/C=N/NC(=O)c3ccncc3)c(=O)[nH]c2=O)cc1 was read as Rce1 inhib inactive, AI-2 QS mod -14.7, CAL PDZ FP-1 -4.2, CAL PDZ FP-2 -0.8 and ARNT-TACC3 inh 3.8.
CCn1c(O)c(/C=N/NC(=O)c2ccncc2)c(=O)[nH]c1=S was read as Rce1 inhib inactive, AI-2 QS mod 28.8, CAL PDZ FP-1 -2.5 and CAL PDZ FP-2 -1.9.
c1ccc(CCCN2CCN(CCOC(c3ccccc3)c3ccccc3)CC2)cc1 was read as Rce1 inhib active, AI-2 QS mod -5.7, CAL PDZ FP-1 0.9, CAL PDZ FP-2 -0.7 and ARNT-TACC3 inh 14.9.
`Clc1ccc(C(Cl)(Cl)Cl)c(Cl)c1` gave CAL PDZ FP-1 70.5* and CAL PDZ FP-2 -0.3.
Screening Nc1cc(N2CCNCC2)c([N+](=O)[O-])cc1Cl returned Rce1 inhib inactive, AI-2 QS mod 27.9, CAL PDZ FP-1 -6.9, CAL PDZ FP-2 -0.4 and ARNT-TACC3 inh 0.3.
Screening Cn1c(O)c(/C=N/N2CCOCC2)c(=O)[nH]c1=S returned Rce1 inhib inactive and AI-2 QS mod 7.7.
Screening O=C1NC(=S)NC(=O)C1=Cc1cccc2cc3ccccc3cc12 returned CAL PDZ FP-1 -2.0, CAL PDZ FP-2 -2.1 and ARNT-TACC3 inh 20.7*.
Screening Cc1ccc(-n2c(O)c(C=NCCCn3ccnc3)c(=O)[nH]c2=O)cc1 returned Rce1 inhib inactive, AI-2 QS mod 12.9, CAL PDZ FP-1 72.9*, CAL PDZ FP-2 -0.5 and ARNT-TACC3 inh -3.3.
For CC12CN3CN(C1)CC(C)(C3)C2=NO the results were Rce1 inhib inactive, AI-2 QS mod 2.3, CAL PDZ FP-1 1.2, CAL PDZ FP-2 0.3 and ARNT-TACC3 inh -1.3.
`Cc1cc(C)c(-n2c(O)c(/C=N/NC(=O)c3ccncc3)c(=O)[nH]c2=O)c(C)c1` gave Rce1 inhib inactive, AI-2 QS mod 4.5, CAL PDZ FP-2 0.1 and ARNT-TACC3 inh 64.1*.
For CCCCn1c(O)c(/C=N/NC(=O)c2ccncc2)c(=O)[nH]c1=O the results were Rce1 inhib inactive, AI-2 QS mod 7.7, CAL PDZ FP-1 -0.5, CAL PDZ FP-2 -1.8 and ARNT-TACC3 inh 65.7*.
`Fc1ccc(C(OCCN2CCN(CCCc3ccccc3)CC2)c2ccc(F)cc2)cc1` gave Rce1 inhib inactive, AI-2 QS mod -10.2, CAL PDZ FP-1 -1.0, CAL PDZ FP-2 -0.4 and ARNT-TACC3 inh 2.6.
`C/C(=N\N1CCCCCC1)c1c(O)n(-c2ccccc2)c(=O)[nH]c1=O` gave Rce1 inhib inactive, AI-2 QS mod 9.1, CAL PDZ FP-1 -2.7, CAL PDZ FP-2 -0.9 and ARNT-TACC3 inh -4.6.
`CN1CC(C(=O)c2ccc(Cl)cc2)C(c2ccc(Cl)cc2Cl)C1` (centres undefined) gave Rce1 inhib active, AI-2 QS mod -10.2, CAL PDZ FP-1 -1.8, CAL PDZ FP-2 -0.9 and ARNT-TACC3 inh 16.3.
`CC(C)c1ccc(-n2c(O)c(/C=N/NC(=O)c3ccncc3)c(=O)[nH]c2=O)cc1` gave Rce1 inhib inactive, AI-2 QS mod 26.0, CAL PDZ FP-1 -5.2, CAL PDZ FP-2 -0.5 and ARNT-TACC3 inh 61.2*.
For COc1ccc(C=C2C(=O)NC(=S)NC2=O)cc1 the results were CAL PDZ FP-1 -4.4, CAL PDZ FP-2 -0.2 and ARNT-TACC3 inh 5.8.
`CCCCn1c(O)c(C=Nc2c(C)n(C)n(-c3ccccc3)c2=O)c(=O)[nH]c1=O` gave Rce1 inhib inactive, AI-2 QS mod 24.3, CAL PDZ FP-1 -0.6, CAL PDZ FP-2 -0.2 and ARNT-TACC3 inh -4.1.
Screening CC/C=C/CC(=O)N[C@@H](c1ccccc1)[C@@H](O)C(=O)O[C@H]1C[C@@]2(O)[C@@H](OC(=O)c3ccccc3)C3[C@](C)(C(=O)[C@H](OC(C)=O)C(=C1C)C2(C)C)[C@@H](O)C[C@H]1OC[C@@]31OC(C)=O (some centres undefined) returned AI-2 QS mod 28.4, CAL PDZ FP-1 1.2, CAL PDZ FP-2 -0.2 and ARNT-TACC3 inh 0.7.
For CCn1c(=O)n(CC)c2cc([N+](=O)[O-])c(N3CCNCC3)cc21 the results were Rce1 inhib inactive, AI-2 QS mod 22.5, CAL PDZ FP-1 69.1*, CAL PDZ FP-2 13.3 and ARNT-TACC3 inh 1.7.
C[C@]12CCC3C(CC[C@H]4C[C@H](O)CC[C@]34C)C1CC(=O)[C@@H]2O (some centres undefined) was read as CAL PDZ FP-1 0.4, CAL PDZ FP-2 0.6 and ARNT-TACC3 inh 6.5.
O=C1NC(=O)C(Nc2ccccc2)C(=O)N1 was read as CAL PDZ FP-1 -4.7, CAL PDZ FP-2 -1.8 and ARNT-TACC3 inh 32.9*.
Screening Cc1c(N=Nc2c(O)n(Cc3ccccc3)c(=O)[nH]c2=O)c(=O)n(-c2ccccc2)n1C returned Rce1 inhib inactive, AI-2 QS mod 21.2, CAL PDZ FP-2 -2.1 and ARNT-TACC3 inh 62.2*.
Cc1ccccc1-n1c(O)c(/C=N/NC(=O)c2ccncc2)c(=O)[nH]c1=O was read as Rce1 inhib inactive, AI-2 QS mod 12.0, CAL PDZ FP-1 0.0, CAL PDZ FP-2 0.7 and ARNT-TACC3 inh 70.9*.
`CCc1nccc2c1[nH]c1ccccc12` gave Rce1 inhib inconclusive, AI-2 QS mod 6.2, CAL PDZ FP-1 1.0, CAL PDZ FP-2 -1.2 and ARNT-TACC3 inh -7.7.
For COc1ccc(CC2(CCc3ccccn3)C(=O)NC(=O)N(c3ccccc3C)C2=O)cc1OC (centres undefined) the results were Rce1 inhib inactive, AI-2 QS mod 7.5, CAL PDZ FP-1 -3.2, CAL PDZ FP-2 -1.8 and ARNT-TACC3 inh -4.8.
For Cc1nccc2c1[nH]c1ccccc12 the results were Rce1 inhib active, AI-2 QS mod 12.9, CAL PDZ FP-1 -6.8, CAL PDZ FP-2 -0.7 and ARNT-TACC3 inh -7.0.
`CC(C)c1ccc(-n2c(O)c(/C=N/NC(=O)c3ccccc3O)c(=O)[nH]c2=S)cc1` gave Rce1 inhib inactive, AI-2 QS mod 29.1, CAL PDZ FP-1 4.6, CAL PDZ FP-2 0.4 and ARNT-TACC3 inh 84.9*.
Cc1c(N=Cc2c(O)n(Cc3ccccc3)c(=O)[nH]c2=O)c(=O)n(-c2ccccc2)n1C was read as AI-2 QS mod 25.9, CAL PDZ FP-1 0.4 and CAL PDZ FP-2 -2.1.
OC(CCNCCc1c[nH]c2ccccc12)C(F)(F)Cl (centres undefined) was read as Rce1 inhib inactive, AI-2 QS mod 9.5, CAL PDZ FP-1 -6.6, CAL PDZ FP-2 -1.2 and ARNT-TACC3 inh -10.8.
